Assay [1] has as its system SH-SY5Y. In words: Ionophoric activity in human SH-SY5Y cells assessed as increase in cellular Zn uptake at 20 uM after 6 hrs by ICP-MS analysis relative to vehicle-treated control. The format is functional. A digest of the protocol:
(§1)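 SH-SY5Y neuronal cells exposed to each compound at 20 μM for 6 h. Cellular Zn, Cu and Fe content then determined by ICP-MS and compared with untreated control level.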

The test system of assay [2] is SH-SY5Y. In words: Ionophoric activity in human SH-SY5Y cells assessed as increase in cellular Fe uptake at 20 uM after 6 hrs by ICP-MS analysis relative to vehicle-treated control. The assay is classed as functional, cell-based. Put shortly: as §1
Assay [3] can be described thus: Reversal of Zn-induced human soluble amyloid beta (1 to 42) aggregation after 30 mins by bis-ANS-based fluorometric analysis. A digest of the protocol:
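Soluble Aβ oligomer aggregation monitored fluorometrically with bis-ANS.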

Assay [4] has as its system SH-SY5Y. In words: Ionophoric activity in human SH-SY5Y cells assessed as increase in cellular Cu uptake at 20 uM after 6 hrs by ICP-MS analysis relative to vehicle-treated control. The format is functional. Put shortly:
as §1

The source made the active and inactive calls. The rule behind the calls is not given here.

Broadly, the EC50 is the concentration needed to bring the measured effect to its halfway point. Turning to `CN(Cc1cn(CCCCF)nn1)Cc1ccc2c(Cl)cc(Cl)c(O)c2n1`, the “fold change (FC)” value with SH-SY5Y [1] was greater than 2. For the same compound, in the assay with SH-SY5Y [2], the result was inactive. The EC50 in assay [3] is 2800 nM.
Take `Oc1c(I)cc(Cl)c2cccnc12` [CLIOQUINOL]: the outcome in the assay with SH-SY5Y [4] and in the assay on SH-SY5Y [1] was Active. Further, in assay [3], the EC50 is 1800 nM.
With `Oc1c(Br)cc(F)c2cccnc12`, the “fold change (FC)” value with SH-SY5Y [4] is listed as 6; in the assay with SH-SY5Y [1], greater than 2. In addition, the EC50 in assay [3] came to 3700 nM.
In the case of `Oc1cccc2nccnc12`, the outcome with SH-SY5Y [1] and with SH-SY5Y [2] was inactive.
In the case of `CN(C)Cc1ccc2c(Cl)cc(Cl)c(O)c2n1`, the result with SH-SY5Y [4] and in the assay on SH-SY5Y [1] was Active. Further, the EC50 in assay [3] was 2000 nM.
For the compound `Oc1ccccc1/N=C/c1ccc(F)cc1`, the outcome in the assay with SH-SY5Y [1] and in the assay on SH-SY5Y [2] was inactive. Further, the EC50 in assay [3] was found to be 15400 nM.
Turning to `Oc1cccc2cc[nH]c12`, the outcome in the assay on SH-SY5Y [1] and in the assay on SH-SY5Y [2] was inactive.
`Oc1cccc2cc(F)cnc12`: the result in the assay on SH-SY5Y [4] was Active. The outcome with SH-SY5Y [1] and in the assay on SH-SY5Y [2] was inactive.
On to `Oc1cccc2cccnc12`, for which the outcome with SH-SY5Y [4] was Active. Besides, the result in the assay on SH-SY5Y [1] and with SH-SY5Y [2] was inactive.
Turning to `Oc1c(Cl)cc(Cl)c2ccc(COCCF)nc12`, in the assay with SH-SY5Y [2], the outcome was inactive. For the same compound, the EC50 in assay [3] came to 2400 nM.
As for `Oc1c(F)cc(Cl)c2cccnc12`, the EC50 in assay [3] was 4900 nM.
As to `CN(Cc1cn(CCCF)nn1)Cc1ccc2c(Cl)cc(Cl)c(O)c2n1`, the “fold change (FC)” value in the assay on SH-SY5Y [1] is given as greater than 2. Also, the result with SH-SY5Y [2] was inactive. Moreover, the EC50 in assay [3] was found to be 4500 nM.
In the case of `CN(Cc1cn(CCF)nn1)Cc1ccc2c(Cl)cc(Cl)c(O)c2n1`, the “fold change (FC)” value in the assay on SH-SY5Y [1] is listed as greater than 2. Moreover, the outcome in the assay on SH-SY5Y [2] was inactive. Besides, the EC50 in assay [3] stood at 2300 nM.
For `Oc1c(Cl)cc(Cl)c2ccc(COCCCCF)nc12`, in the assay with SH-SY5Y [4], the result was Active. The outcome with SH-SY5Y [2] was inactive. For the same compound, the EC50 in assay [3] was 2000 nM.
On to `Oc1c(F)ccc2cccnc12`, for which the outcome with SH-SY5Y [4] was Active. The outcome with SH-SY5Y [1] and in the assay on SH-SY5Y [2] was inactive.
On to `Oc1ccc(F)c2cccnc12`, for which the result in the assay with SH-SY5Y [4] was Active. The result in the assay with SH-SY5Y [1] and in the assay on SH-SY5Y [2] was inactive.
With `Oc1c(F)cc(I)c2cccnc12`, the EC50 in assay [3] is 2300 nM.
Consider `Oc1cc(F)cc2cccnc12`, for which the outcome in the assay on SH-SY5Y [4] was Active. The outcome in the assay on SH-SY5Y [1] and in the assay with SH-SY5Y [2] was inactive.
As to `Oc1c(Cl)cc(F)c2cccnc12`, the entries for the “fold change (FC)” value in the assay with SH-SY5Y [4] and in the assay on SH-SY5Y [1] were 6 and greater than 2, respectively. Moreover, the EC50 in assay [3] stood at 5200 nM.
For `Oc1cccc2ccc(F)nc12`, the outcome with SH-SY5Y [4], in the assay with SH-SY5Y [1] and in the assay with SH-SY5Y [2] was inactive. The EC50 in assay [3] was greater than 120000 nM.
For `COc1cccc2ccc(Cl)nc12`, the result in the assay on SH-SY5Y [1] and with SH-SY5Y [2] was inactive.
As to `Oc1c(I)cc(F)c2cccnc12`, the “fold change (FC)” value in the assay on SH-SY5Y [4] was 6; with SH-SY5Y [1], greater than 2. Moreover, the EC50 in assay [3] stood at 2500 nM.
Turning to `Oc1c(F)cc(Br)c2cccnc12`, in assay [3], the EC50 was found to be 3500 nM.
